Bioassay records (PubChem BioAssay)
PKA-R1A act – activators of PKA-R1A holoenzyme, primary screen, biochemical, fluorescence polarization, Cy5-IP20, bovine R1A, mouse PKAc; PKA-R1A dissociation; scaled: DMSO 0%, 113 µM cGMP 100%; cAMP-dependent protein kinase type I-alpha regulatory subunit (Bos taurus) + …; AID 504707, 2011; activation, % at 11.4 µM; actives 0.083% (n = 340,000);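 active means percent activation above the mean of all tested compounds plus 3 SD, cut at about 19% in these data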;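 further: higher means more PKAc released from R1A so a rise in polarization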
PKA-R2B act – activators of PKA-R2B holoenzyme, primary screen, biochemical, fluorescence polarization, Cy5-IP20, human; actives 0.079% (n = 340,000); PKA-R2B holoenzyme dissociation; R2B truncated from residue 108, S112A mutant; 0% DMSO only, 100% 113 µM cGMP; cAMP-dependent protein kinase catalytic subunit beta (Homo sapiens) + cAMP-dependent …; activation, % at 11.4 µM; AID 504700, 2011;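 active means activation above a cutoff set at the mean over all compounds plus 3 SD, cut at about 18% in these data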;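 further: higher means more holoenzyme dissociation and a rise in polarization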
Target sequence (P31323 whole entry, looked up, other chains not shown, the tested form may be a part): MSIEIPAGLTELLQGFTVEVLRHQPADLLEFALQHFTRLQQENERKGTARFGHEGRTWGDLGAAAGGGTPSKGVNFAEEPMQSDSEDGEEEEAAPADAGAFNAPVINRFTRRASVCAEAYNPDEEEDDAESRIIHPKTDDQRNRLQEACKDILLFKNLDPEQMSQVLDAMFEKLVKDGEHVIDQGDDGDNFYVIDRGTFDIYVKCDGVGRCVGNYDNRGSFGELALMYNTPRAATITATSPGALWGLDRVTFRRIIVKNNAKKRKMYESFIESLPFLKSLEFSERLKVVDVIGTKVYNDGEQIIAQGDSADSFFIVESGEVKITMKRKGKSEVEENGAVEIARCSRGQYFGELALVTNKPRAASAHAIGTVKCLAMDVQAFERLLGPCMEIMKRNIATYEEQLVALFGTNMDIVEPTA
SR-BI DiI-HDL act – activators of SR-BI mediated DiI-HDL uptake, primary screen, ldlA[mSR-BI] CHO cells, DiI fluorescence; activation, % at 12.5 µM; actives 0.096% (n = 320,000); 3 h; 100 = double the neutral-control signal; AID 504775, 2011;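 active means mean replicate activation of at least 60% and every replicate at or above 60%; inconclusive means mean or all-replicate condition met, but not both; inactive means mean below 60% and not all replicates reaching 60%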
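Material: SR-BI-overexpressing, LDLR-lacking CHO cells | Dosing: Single compound concentration, delivered by pin transfer | Probe or stimulus: Labelled HDL, 10 µg/mL | Signal: Bottom-read cell fluorescence after medium removal, ex 550/em 595 nm | Schedule: 3 h, 37 °C | Evaluation: HDL uptake via cellular fluorescence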
Vif imaging – HIV Vif self-association inhibitors, primary screen, imaging, HEK293T, single point | HEK293T cells, Vif self-association by quenched fluorescence, 24 h | inhibition, % at 7.49 µM | actives 0.35% (n = 340,000); in the data active means inhibition above about 50%, passing the limit was not always enough; inconclusive means no clear call, values can overlap the other calls; inactive means below about 31%
SR-BI DiI inh – inhibitors of SR-BI mediated HDL lipid uptake, primary screen, ldlA[mSR-BI] cells, fluorescence, single point | Scavenger receptor class B member 1 (Mus musculus), Q61009 | ldlA[mSR-BI] CHO cells, DiI-HDL uptake fluorescence, 3 h | inhibition, % at 12.5 µM | actives 0.96% (n = 320,000);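 active means mean replicate inhibition of at least 70% and a set share of replicates each scoring 70 or more; inconclusive means meets just one of the two criteria; inactive means fails both criteria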
DiI quench – counter-screen for SR-BI lipid transfer inhibitors: DiI fluorescence quenchers. AC50, µM (series often up to 35 µM). shares compounds with SR-BI DiI inh. actives 20% (n = 470). cell-free DiI-HDL fluorescence quenching, 30 min;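 active means quenching, a falling signal, with AC50 below a set limit tied to the top valid dose, actives reach about 32 µM in these data; inconclusive means no clear call, values can overlap the other calls; inactive means rising signal, and the rest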
Each line names hits and unclear results; the compound was inactive in the other large screens (follow-up assays come after a bar, where shown). In the library only some 1.4% were active in any assay of this set; here they are far more common.

O=C(c1cc(Cl)cc(Cl)c1)N1Cc2ccccc2-n2nncc2C1	none (no result: SR-BI DiI-HDL act, SR-BI DiI inh)
CC(=O)c1cc(C(C)=O)c(C)[n+](C)c1C	Vif imaging 91
O=[N+]([O-])c1ccc(N2CCOCC2)c2c1no[n+]2[O-]	Vif imaging 106 (no result: SR-BI DiI-HDL act, SR-BI DiI inh)
O=C(N/N=C/c1c(O)n(Cc2ccco2)c(=O)[nH]c1=O)c1ccccc1O	SR-BI DiI inh 80
CCN(CC)C(=O)c1ccc(NC(=O)c2ccc(-c3nn(C)c(=O)c4ccccc34)cc2)cc1	SR-BI DiI inh 81
COc1ccc(CN2C(=O)NC(=O)/C(=C/c3ccc(OC)c(OC)c3OC)C2=O)cc1	SR-BI DiI-HDL act 380
Cc1ccsc1C(=O)C1CCCN(Cc2cnc(N3CCOCC3)s2)C1 (stereo unspecified)	none
O=[N+]([O-])c1ccc(N2CCOCC2)c2cccnc12	none
Ic1ccccc1CN[C@@H]1C2CCN(CC2)[C@@H]1C(c1ccccc1)c1ccccc1	none
Cc1c(C(=O)N2CCC3(CC2)OCCO3)sc2ncnc(N3CCc4ccccc4C3)c12	none
Cc1cc(N(CCCl)CCCl)ccc1C=Cc1ccncn1	Vif imaging 77, SR-BI DiI inh 76
O=C(Nc1ccccc1F)OC1CN2CCC1CC2 (stereo unspecified)	SR-BI DiI inh 84 | DiI quench inactive
Cc1ccc(-n2c(O)c(C=NCCCn3ccnc3)c(=O)[nH]c2=O)cc1	none
CC1CC(NC(=O)C2C3CCC(O3)C2C(=O)O)CC(C)(C)C1 (stereo unspecified)	none
CCCC(=O)c1cc(CP(=O)(OCC)OCC)oc1C	Vif imaging 50 (no result: PKA-R1A act, PKA-R2B act, SR-BI DiI-HDL act, SR-BI DiI inh)
O=C(NC1(C(F)(F)F)Oc2ccc(Cl)cc2O1)N1CCC2(CC1)OCCO2 (stereo unspecified)	Vif imaging 78
CC(=O)O[C@H]1CC[C@@]2(C)C(=CC(=O)C3C2CC[C@@]2(C)C3C[C@H](OC(C)=O)[C@@H]2OC(C)=O)C1 (stereo partly specified)	SR-BI DiI-HDL act 66
CCN(CC)C(=O)c1ccc(NC(=O)Cn2nc(C)c3ccccc3c2=O)cc1	none
CCNC(=O)C1OC(n2cnc3c(N)ncnc32)C(O)C1O (stereo unspecified)	Vif imaging 51
COc1ccc(S(=O)(=O)N2CC3CC(C2)c2cccc(=O)n2C3)cc1 (stereo unspecified)	none
Cc1cc(N(CCCl)CCCl)ccc1/C=N/N=C(\N)c1cnccn1	none
CC(=O)Nc1ccccc1C(=O)C(=O)Nc1cccc(C(=O)N2CCC3(CC2)OCCO3)c1	none
COc1ccc2c(c1)[C@@]13CCC=C[C@H]1[C@@H](C2)NCC3	Vif imaging 61
O=C1NC(=O)C(=Cc2ccc(-c3cc(Cl)ccc3[N+](=O)[O-])o2)C(=O)N1	none
COc1ccc(O)c2c(=O)c3c(OC)cc4c(c3oc12)C1C=COC1O4 (stereo unspecified)	Vif imaging 73
CCCCC(=O)N/N=C/c1c(O)n(Cc2ccco2)c(=O)[nH]c1=O	none
Cc1cccc(C2=NCC(=O)N(CC(=O)NCc3ccco3)c3sc4c(c32)CCCC4)c1	SR-BI DiI inh 77
O=C(N/N=C/c1c(O)n(C2CCCCC2)c(=S)[nH]c1=O)c1ccccc1O	SR-BI DiI inh 130
COc1cc(C2(C#N)CCN(C)CC2)cc(OC)c1OC	none
COc1ccc(-n2c(O)c(C=NCCN3CCN(C(C)=O)CC3)c(=O)[nH]c2=S)cc1	none
CCOP(=O)(Cc1cc(C(C)=O)c(C)o1)OCC	none
O=C1NC(=O)C(=Cc2ccc(-c3ccccc3[N+](=O)[O-])o2)C(=O)N1	SR-BI DiI inh 77
Cc1ccc(OC(F)F)c(N2C(=O)C3C4CCC(O4)C3C2=O)c1 (stereo unspecified)	none
O=S1(=O)N(CCN2CC=C(c3c[nH]c4cc(F)ccc34)CC2)c2cccc3c2N1CCC3	SR-BI DiI inh 79
COc1cc(C(=O)NN=Cc2ccc(N(CCCl)CCCl)cc2)cc(OC)c1OC	SR-BI DiI inh 76
Cc1nc2ccccc2c(=O)n1/N=C/c1cc(Br)cc(Br)c1O	SR-BI DiI inh 85
O=C(N/N=C/C1C(=O)NC(=S)N(c2ccccc2)C1=O)c1cc(Br)c(O)c(Br)c1 (stereo unspecified)	SR-BI DiI inh inconclusive
Cc1ccccc1-n1c(O)c(/C=N/NC(=O)c2ccncc2)c(=O)[nH]c1=O	none
C=C(C)CSc1nnc([C@@H](N)Cc2ccccc2)o1	none
CN1C2CCC1/C(=C/c1ccccn1)C(=O)/C2=C\c1ccccn1	Vif imaging 106
Fc1c(F)c(F)c(N2CCNCC2)c(F)c1F	none
CC(C)(C)c1ccc(S(=O)(=O)N2CC3CC(C2)c2cccc(=O)n2C3)cc1 (stereo unspecified)	none | DiI quench inactive
COc1cc(C(=O)Nc2ccc(Br)cc2C(=O)c2ccccc2)cc(OC)c1OC	SR-BI DiI inh 81
CC(C)c1ccc(-n2c(O)c(/C=N/NC(=O)c3ccccc3O)c(=O)[nH]c2=S)cc1	SR-BI DiI inh 107
COc1ccc(CN2C(=O)NC(=O)/C(=C/c3cc(OC)c(OC)c(OC)c3)C2=O)cc1	none
C=C1C(=O)OC2CC3(C)OC3C3OC3C3=CC(OC3=O)C12 (stereo unspecified)	Vif imaging 86 (no result: PKA-R1A act, PKA-R2B act, SR-BI DiI-HDL act, SR-BI DiI inh)
CC1(C)COC(Nc2cccc(Cl)c2)=N1	none
COC(=O)[C@@H]1[C@@H](C(=O)OC)C2(c3ccccc3-c3ccccc32)N(c2ccc(Cl)cc2)N1C#N	none
CC1CC(C)OP(=O)(OCCC#N)O1 (stereo unspecified)	none
COc1cc(C2c3cc4c(cc3CC3COC(=O)C32)OCO4)cc(OC)c1O (stereo unspecified)	Vif imaging 60
Cc1ccccc1-n1c(/C=C/c2ccccn2)nc2ccccc2c1=O	none
O=C(c1cc2cc(Br)ccc2[nH]1)N1CCC2(CC1)OCCO2	SR-BI DiI-HDL act 424
O=C(N/N=C/c1c(O)n(C2CCCCC2)c(=S)[nH]c1=O)c1ccccc1	none
COC(=O)C[C@]1(C(=O)OC)CN(C#N)N(c2ccc(Cl)cc2)C12c1ccccc1-c1ccccc12	Vif imaging 57
O=C(c1cc(Br)ccc1Cl)N1CCC2(CC1)OCCO2	none
